In ChEMBL document CHEMBL1124805 (J Med Chem, 1990) one finds Ki and Potency ratio data, which are given here for six molecules.

Experiment [1] has as its target D(1A) dopamine receptor (Rattus norvegicus, UniProt P18901). In words: Binding affinity at rat striatal Dopamine receptor D1 using [3H]- SCH-23390 radioligand.
Experiment [2] has as its target Dopamine receptor (Bos taurus, UniProt Q95136+P20288). As to the kind of experiment: Agonistic activity against calf striatal Dopamine receptor using [3H]- ADTN radioligand. In kind it is functional. The essentials:
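Calf striatal membranes incubated with the dopamine agonist radioligand (±)-[3H]ADTN at 0.5 nM for 60 min at 25 °C.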

Experiment [3] addresses D(2) dopamine receptor (Rattus norvegicus, UniProt P61169). As to the kind of experiment: Binding affinity at rat striatal Dopamine receptor D2 using [3H]- piperone radioligand.
Experiment [4] has as its target Dopamine receptors; D1 & D2 (Rattus norvegicus) (UniProt P18901+P61169). In words: Ratio of binding affinity of D2 to binding affinity of D1. In kind it is protein assay.

Chain of D(2) dopamine receptor (P61169 whole entry): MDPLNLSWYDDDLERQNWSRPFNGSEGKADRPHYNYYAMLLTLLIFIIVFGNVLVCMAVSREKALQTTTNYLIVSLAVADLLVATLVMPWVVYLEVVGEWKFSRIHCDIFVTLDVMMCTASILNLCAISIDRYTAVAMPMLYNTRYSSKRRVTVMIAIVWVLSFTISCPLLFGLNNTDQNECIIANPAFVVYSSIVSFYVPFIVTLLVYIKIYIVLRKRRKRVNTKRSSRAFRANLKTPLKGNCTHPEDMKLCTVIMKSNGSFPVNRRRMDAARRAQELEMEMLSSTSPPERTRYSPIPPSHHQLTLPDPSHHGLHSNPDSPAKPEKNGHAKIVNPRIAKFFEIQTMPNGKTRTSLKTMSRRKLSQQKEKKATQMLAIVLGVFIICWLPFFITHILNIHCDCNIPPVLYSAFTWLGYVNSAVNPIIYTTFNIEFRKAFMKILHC
Chain of D(1A) dopamine receptor (P18901 whole entry): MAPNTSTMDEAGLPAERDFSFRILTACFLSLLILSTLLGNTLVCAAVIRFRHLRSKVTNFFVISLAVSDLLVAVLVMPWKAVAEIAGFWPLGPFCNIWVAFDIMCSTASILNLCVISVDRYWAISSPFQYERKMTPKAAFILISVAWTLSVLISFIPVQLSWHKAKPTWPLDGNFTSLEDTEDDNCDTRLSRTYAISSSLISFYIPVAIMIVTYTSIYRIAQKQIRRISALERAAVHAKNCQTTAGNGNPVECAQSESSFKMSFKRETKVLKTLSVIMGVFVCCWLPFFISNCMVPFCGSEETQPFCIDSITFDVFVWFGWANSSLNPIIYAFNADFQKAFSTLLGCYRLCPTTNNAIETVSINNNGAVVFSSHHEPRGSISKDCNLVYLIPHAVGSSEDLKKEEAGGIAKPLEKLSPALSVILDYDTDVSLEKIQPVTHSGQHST

A word on the Ki: it is the dissociation constant of the complex between target and ligand, obtained from inhibition or displacement. Read a high Ki as a looser hold on the target. For `CCCN1CCc2cc(OC)cc3c2[C@H]1Cc1ccc(O)c(O)c1-3`, the values for the inhibition constant Ki in experiment [1], in experiment [2] and in experiment [3] were 1780 nM, 3.84 nM and 0.17 nM, respectively. The Potency ratio in experiment [4] amounted to 10500.
With `CN1CCc2cc(Br)cc3c2[C@H]1Cc1ccc(O)c(O)c1-3`, the Ki in experiment [1] was 106 nM; in experiment [3], 17.7 nM. Besides, the Potency ratio in experiment [4] amounted to 6.
Consider `CCCN1CCc2cc(O)cc3c2[C@H]1Cc1ccc(O)c(O)c1-3`, for which the Ki was 915 nM in experiment [1], 1.15 nM in experiment [2] and 0.053 nM in experiment [3]. Moreover, the Potency ratio in experiment [4] worked out at 17300.
Taken in the same sequence, the figures for `COc1cc2c3c(c1)-c1c(ccc(O)c1O)C[C@H]3N(C)CC2` were below 10000 nM, 16.4 nM, 1.12 nM and above 9000.
For `COc1cc2c3c(c1)-c1c(ccc(O)c1O)C[C@@H]3N(C)CC2`, in that order: below 10000 nM, 162 nM, 34.7 nM and above 300.
With `CN1CCc2cc(Cl)cc3c2[C@H]1Cc1ccc(O)c(O)c1-3`, the Ki in experiment [1] stood at 74.5 nM; in experiment [3], 22.3 nM. In addition, the Potency ratio in experiment [4] stood at 3.3.
